Results published in ChEMBL document CHEMBL3259672, “Design, synthesis, and biological evaluation of O-2-modified indenoisoquinolines as dual topoisomerase I-tyrosyl-DNA phosphodiesterase I inhibitors” (J Med Chem, 2014).
Calls of active or inactive are those of the source. No cut-off for these calls is given here.

How the values were obtained:
[1] = target: Tyrosyl-DNA phosphodiesterase 1 (Homo sapiens, UniProt Q9NUW8); assay: Inhibition of recombinant TDP1(unknown origin) using 5'-[32P]-single stranded N14Y DNA oligonucleotide after 15 mins by […]
Tyrosyl-DNA phosphodiesterase 1, sequence (Q9NUW8 whole entry): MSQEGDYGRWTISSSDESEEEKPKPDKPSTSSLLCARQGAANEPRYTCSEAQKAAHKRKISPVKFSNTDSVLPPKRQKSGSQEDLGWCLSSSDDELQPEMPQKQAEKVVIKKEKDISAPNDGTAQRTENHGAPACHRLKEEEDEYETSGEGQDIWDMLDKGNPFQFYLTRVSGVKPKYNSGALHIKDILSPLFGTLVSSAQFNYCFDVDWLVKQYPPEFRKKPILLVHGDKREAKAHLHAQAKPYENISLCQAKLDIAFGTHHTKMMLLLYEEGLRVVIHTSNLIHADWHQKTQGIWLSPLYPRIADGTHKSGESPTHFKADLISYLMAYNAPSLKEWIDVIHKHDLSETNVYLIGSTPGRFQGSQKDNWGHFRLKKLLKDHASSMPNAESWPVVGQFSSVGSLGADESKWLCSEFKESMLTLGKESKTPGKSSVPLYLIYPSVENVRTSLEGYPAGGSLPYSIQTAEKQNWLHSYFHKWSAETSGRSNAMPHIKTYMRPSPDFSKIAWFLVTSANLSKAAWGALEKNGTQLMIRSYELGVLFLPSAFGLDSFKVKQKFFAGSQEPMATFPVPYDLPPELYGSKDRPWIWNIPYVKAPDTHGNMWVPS
Method in brief: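 A 5′-32P-labeled single-stranded oligonucleotide with 3′ phosphotyrosine (N14Y) was incubated with 5 pM recombinant TDP1 for 15 min at room temperature. Loss of the N14P product band on the gel marks inhibition.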

[2] = target: T1, DNA topoisomerase 1 (Homo sapiens) (UniProt P11387); assay: Inhibition of human recombinant topoisomerase 1-mediated 117 bp DNA cleavage at 0.1 to 100 uM by agarose gel electrophoresis; settings: in the assay text read “denaturing PAGE” for “agarose gel electrophoresis”
T1 sequence (whole entry): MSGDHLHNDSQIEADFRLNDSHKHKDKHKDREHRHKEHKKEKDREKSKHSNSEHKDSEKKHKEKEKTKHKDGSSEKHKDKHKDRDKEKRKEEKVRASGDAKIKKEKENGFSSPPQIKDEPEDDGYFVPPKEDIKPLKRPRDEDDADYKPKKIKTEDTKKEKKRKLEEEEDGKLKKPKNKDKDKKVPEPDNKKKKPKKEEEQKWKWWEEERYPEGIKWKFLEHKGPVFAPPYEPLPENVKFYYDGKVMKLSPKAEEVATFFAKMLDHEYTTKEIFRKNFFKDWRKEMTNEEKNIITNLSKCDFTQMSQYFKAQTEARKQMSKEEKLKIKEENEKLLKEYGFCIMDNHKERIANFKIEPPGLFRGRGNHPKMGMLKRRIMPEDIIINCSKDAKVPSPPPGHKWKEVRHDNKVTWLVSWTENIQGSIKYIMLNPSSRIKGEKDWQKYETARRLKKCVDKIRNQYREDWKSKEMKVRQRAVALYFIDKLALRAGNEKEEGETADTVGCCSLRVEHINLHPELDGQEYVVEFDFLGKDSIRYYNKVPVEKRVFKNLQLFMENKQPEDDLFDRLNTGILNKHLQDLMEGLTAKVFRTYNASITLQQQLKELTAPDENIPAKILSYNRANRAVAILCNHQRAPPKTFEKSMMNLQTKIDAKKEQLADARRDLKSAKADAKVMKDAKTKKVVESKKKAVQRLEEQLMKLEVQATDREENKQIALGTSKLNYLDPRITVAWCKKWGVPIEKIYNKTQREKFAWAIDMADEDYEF
Method in brief: (§1)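 Human recombinant Top1 was purified from baculovirus. Compound was tested at 0.1, 1, 10 and 100 μM for 20 min at 25 °C. Reactions were stopped with SDS (0.5% final) and run on 20% denaturing PAGE with phosphoimager read-out. Activity was graded semiquantitatively.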

[3] = target: T1, DNA topoisomerase 1 (Homo sapiens); assay: Inhibition of human recombinant topoisomerase 1-mediated 117 bp DNA cleavage by agarose gel electrophoresis; settings: in the assay text read “denaturing PAGE” for “agarose gel electrophoresis”; method in brief: as §1
[4] = test system: DU-145; assay: Growth inhibition of human DU145 cells after 48 hrs by SRB assay; type: functional; settings: DU-145, 48 h
Method in brief: (§2)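 NCI60 screen. Cells were exposed to 100, 10, 1, 0.1 and 0.01 μM for 48 h, then stained with sulforhodamine B and read by optical density. Percent growth relative to control was plotted against log concentration. […] Where a standard error is given, values are the mean of two determinations.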

[5] = test system: SN12C; assay: Growth inhibition of human SN12C cells after 48 hrs by SRB assay; type: functional; method in brief: as §2
[6] = Growth inhibition of human UACC62 cells after 48 hrs by SRB assay; type: functional; settings: UACC-62, 48 h; method in brief: as §2
[7] = Growth inhibition of human OVCAR3 cells after 48 hrs by SRB assay; type: functional; settings: OVCAR-3, 48 h; method in brief: as §2
[8] = Growth inhibition of human SF539 cells after 48 hrs by SRB assay; type: functional; settings: SF-539, 48 h; method in brief: as §2
[9] = test system: HOP-62; assay: Growth inhibition of human HOP62 cells after 48 hrs by SRB assay; type: functional; settings: HOP-62, 48 h; method in brief: as §2
[10] = test system: MCF7; assay: Growth inhibition of human MCF7 cells after 48 hrs by SRB assay; type: functional; settings: MCF7, 48 h; method in brief: as §2
[11] = test system: HCT-116; assay: Growth inhibition of human HCT116 cells after 48 hrs by SRB assay; type: functional; settings: HCT-116, 48 h; method in brief: as §2

SMILES	inhibition [1]	inhibition [2]	IC50 [1] [nM]	inhibition [3]	GI50 [4] [nM]	GI50 [5] [nM]	GI50 [6] [nM]	GI50 [7] [nM]	GI50 [8] [nM]	GI50 [9] [nM]	GI50 [10] [nM]	GI50 [11] [nM]
CCNCCCOc1cc2c3c(n(CCCN4CCOCC4)c(=O)c2cc1OC)-c1cc2c(cc1C3=O)OCO2	Dose-dependent effect	Active										
C=CCOc1cc2c3c(n(CCCN4CCOCC4)c(=O)c2cc1OC)-c1cc2c(cc1C3=O)OCO2			> 111000	inactive	< 10	< 10	< 10	300	10	< 10	< 10	
COc1cc2c(=O)n(CCCN3CCOCC3)c3c(c2cc1O)C(=O)c1cc2c(cc1-3)OCO2				Active	300	200	300	900	300	300	100	390
COc1cc2c(=O)n(CCCN3CCOCC3)c3c(c2cc1OCCCN)C(=O)c1cc2c(cc1-3)OCO2				inactive	300	300	300	400	200	300		
COc1cc2c(=O)n(CCCN3CCOCC3)c3c(c2cc1OCCCN1CCOCC1)C(=O)c1cc2c(cc1-3)OCO2			> 111000	Active	20	100	200	700	100	30	20	100
COc1cc2c(=O)n(CCCN3CCOCC3)c3c(c2cc1OCCCN(C)C)C(=O)c1cc2c(cc1-3)OCO2	Dose-dependent effect	Active										
COc1cc2c3c(n(C)c(=O)c2cc1OC)-c1cc2c(cc1C3=O)OCO2					37000	68000	4200	73000		1300		35000
COc1cc2c3c(n(CCCNCCO)c(=O)c2cc1OC)-c1cc2c(cc1C3=O)OCO2 [LMP-744]									40			
COC(=O)COc1cc2c3c(n(CCCN4CCOCC4)c(=O)c2cc1OC)-c1cc2c(cc1C3=O)OCO2			> 111000	Active	900	800	1000	5800	100	100	400	1100
COc1cc2c(=O)n(CCCN3CCOCC3)c3c(c2cc1OCCCN1CCN(C)CC1)C(=O)c1cc2c(cc1-3)OCO2	Dose-dependent effect	Active	> 111000									
COc1cc2c(=O)n(CCCN3CCOCC3)c3c(c2cc1OCC(=O)NN)C(O)c1cc2c(cc1-3)OCO2 (configuration not stated)			> 111000	inactive								
COc1cc2c(=O)n(CCCN3CCOCC3)c3c(c2cc1OCCCN1CCCC1)C(=O)c1cc2c(cc1-3)OCO2		Active			40		300	1200	200		100	
COc1cc2c(=O)n(CCCN3CCOCC3)c3c(c2cc1OCCCN1CCCCC1)C(=O)c1cc2c(cc1-3)OCO2	Dose-dependent effect	Active			200	400	9600	5400	30	300	40	1100
